Reference: paper PMC8136437 (ACS chemical biology, 2020)

Key:
[1] = system: Philadelphia chromosome-positive CML cells; settings: at concentrations that did not directly inhibit BCR-ABL; cited from earlier work
[2] = system: AML patient-derived xenografts; settings: oral administration; cited from earlier work
[3] = system: TF-1/FLT3-ITD cells expressing HCK-T338H; experiment: Growth inhibition; type: cell-based, human
Outline: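 TF-1 cells made cytokine-independent by retroviral FLT3-ITD transduction, then retrovirally transduced with wild-type or mutant HCK. Each population exposed to a wide range of test compound concentrations; viability read by Cell Titer-Blue. Each point in triplicate, normalized to DMSO (no inhibitor) control, plotted as mean ± SE. IC50 estimated by nonlinear regression fit of concentration-response curves.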

[4] = biological target: kinome panel (HCK, other SRC-family members, FLT3 and other Class III receptor tyrosine kinases); settings: KINOMEscan; cited from earlier work
[5] = system: Rat-2 cells expressing HCK-YF; experiment: Soft-agar colony-forming assay, Rat-2 fibroblasts transformed with HCK-YF; type: cell-based; settings: 1 μM A-419259, soft agar, two weeks
Outline: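 Rat-2 fibroblasts infected with 293T-produced retroviruses carrying the HCK-YF codon mutagenesis library, then G-418 selected. Cells plated in soft agar (semi-solid medium) with test compound at 1.0 μM, 5,000 cells per plate, selected two weeks. Picked colonies expanded in 2D without inhibitor, then re-assayed with test compound or DMSO carrier in triplicate. Colonies Wright-Giemsa stained and counted; mean ± SE.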

HCK-T338H [6] = biological target: T1, HCK-T338H (Homo sapiens, UniProt P08631, T333H); experiment: HCK activation loop autophosphorylation; type: cell-based
T1 sequence (P08631 22-526 T333H): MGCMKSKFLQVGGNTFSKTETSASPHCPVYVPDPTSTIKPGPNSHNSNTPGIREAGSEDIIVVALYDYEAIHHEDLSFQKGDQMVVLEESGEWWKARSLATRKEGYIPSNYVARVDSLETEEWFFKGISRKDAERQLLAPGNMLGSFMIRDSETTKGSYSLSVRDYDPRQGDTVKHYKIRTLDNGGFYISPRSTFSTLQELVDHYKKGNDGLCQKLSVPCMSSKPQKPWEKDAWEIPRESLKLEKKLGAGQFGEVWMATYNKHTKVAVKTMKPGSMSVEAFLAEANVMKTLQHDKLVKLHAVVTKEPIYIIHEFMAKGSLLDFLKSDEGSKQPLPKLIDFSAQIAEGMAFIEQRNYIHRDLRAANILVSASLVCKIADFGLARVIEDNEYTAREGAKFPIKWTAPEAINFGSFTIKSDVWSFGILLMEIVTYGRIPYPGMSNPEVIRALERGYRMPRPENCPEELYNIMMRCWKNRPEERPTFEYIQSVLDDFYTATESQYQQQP
Outline: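 GM-CSF-dependent TF-1 cells were made cytokine-independent by retroviral FLT3-ITD, then retrovirally transduced with mutant HCK. For kinase activity, cells were exposed to 0, 30, 100 or 300 nM test compound; HCK was immunoprecipitated and blotted for pY416 and total HCK (3 independent experiments, normalized to DMSO). IC50: Cell Titer-Blue viability across a concentration range, triplicate, DMSO-normalized, nonlinear regression.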

[7] = system: Rat-2 resistant clone 5-1 (HCK-YF mutant library); type: cell-based; settings: resistant clone 5-1, 1 μM A-419259 vs DMSO
HCK-T338M = HCK-T338M (Homo sapiens, UniProt P08631, T333M); experiment: HCK activation loop autophosphorylation; type: cell-based
Chain of HCK-T338M (P08631 22-526 T333M): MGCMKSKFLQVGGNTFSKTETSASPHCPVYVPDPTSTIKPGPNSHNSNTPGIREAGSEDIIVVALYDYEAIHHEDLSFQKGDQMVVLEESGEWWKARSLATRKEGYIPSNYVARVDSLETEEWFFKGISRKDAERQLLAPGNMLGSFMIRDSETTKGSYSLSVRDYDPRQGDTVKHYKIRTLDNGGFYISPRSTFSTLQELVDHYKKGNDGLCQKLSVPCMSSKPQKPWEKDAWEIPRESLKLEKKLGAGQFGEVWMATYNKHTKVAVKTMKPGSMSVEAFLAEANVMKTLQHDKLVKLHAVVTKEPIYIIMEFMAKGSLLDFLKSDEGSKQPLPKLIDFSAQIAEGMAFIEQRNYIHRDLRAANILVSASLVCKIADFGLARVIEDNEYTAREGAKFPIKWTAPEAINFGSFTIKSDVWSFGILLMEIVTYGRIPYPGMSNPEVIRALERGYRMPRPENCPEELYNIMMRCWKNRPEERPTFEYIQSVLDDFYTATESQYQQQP
Outline: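 Transfected human 293T cells expressing the mutant kinase were treated with the test compound at 0, 100 or 1000 nM, with DMSO as the no-inhibitor control. HCK was immunoprecipitated and immunoblotted for pY416 and total HCK, then detected with infrared-dye secondary antibodies. The pY416/HCK signal ratio was normalized to DMSO; mean ± SE of two independent experiments.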

HCK-T338H [8] = biological target: T1, HCK-T338H; experiment: HCK activation loop autophosphorylation; type: cell-based; settings: 293T cells, 100 and 1,000 nM A-419259

CN1CCN(C2CCC(n3cc(-c4ccc(Oc5ccccc5)cc4)c4c(N)ncnc43)CC2)CC1 (stereo not shown) [A-419259]
growth arrest and apoptosis of CML cells [1]: induced growth arrest and apoptosis
activity in mice bearing AML patient-derived xenografts [2]: potent activity
sensitivity of TF-1/FLT3-ITD cells to growth inhibition ([3]; HCK-T338H expression vs wild-type HCK): reduced sensitivity
shift in the IC50 for growth suppression ([3]; HCK-T338H vs wild-type HCK in TF-1/FLT3-ITD cells): 2 fold
IC50 ([3]; read-out: IC50, growth suppression, TF-1/FLT3-ITD cells expressing HCK-T338H): ~100 nM
kinase specificity profile [4]: remarkably narrow specificity profile
colony formation by control cells expressing HCK-YF [5]: completely blocked colony formation
Tyr416 phosphorylation of HCK-T338H in the presence of A-419259 (HCK-T338H [6]; TF-1/FLT3-ITD cells, concentrations up to 100 nM): remained phosphorylated on Tyr416
IC50 (HCK-T338H [6]; read-out: IC50, kinase inhibition, TF-1/FLT3-ITD cells expressing HCK-T338H): ~100 nM
colony formation in the presence vs absence of A-419259 [7]: equal numbers of colonies in the presence or absence of A-419259
resistance of HCK-T338M autophosphorylation to A-419259 (HCK-T338M; 293T cells, 100 nM A-419259): complete resistance
resistance of HCK-T338M autophosphorylation to A-419259 (HCK-T338M; 293T cells, 1,000 nM A-419259): partial resistance
activation loop phosphorylation (pY416) of HCK-T338H (HCK-T338H [8]): no change in activation loop phosphorylation
